Measured values reported in PMC12709667 (Journal of Clinical Pharmacology, 2025).

Key:
[1] = In vitro blood/plasma partitioning; assay type: in vitro ADME; settings: monkey, whole blood
Summary of the method: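 Test compound was added to rat, monkey or human whole blood and incubated, then centrifuged to obtain plasma. The plasma concentration was measured by LC-MS. It was compared with the concentration in directly spiked plasma of the same species.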

UGT1A3 = molecular target: T1, UGT1A3 (Homo sapiens, UniProt P35503); assay: Phase 2 enzyme inhibition; assay type: in vitro ADME
T1 sequence (P35503 29-534): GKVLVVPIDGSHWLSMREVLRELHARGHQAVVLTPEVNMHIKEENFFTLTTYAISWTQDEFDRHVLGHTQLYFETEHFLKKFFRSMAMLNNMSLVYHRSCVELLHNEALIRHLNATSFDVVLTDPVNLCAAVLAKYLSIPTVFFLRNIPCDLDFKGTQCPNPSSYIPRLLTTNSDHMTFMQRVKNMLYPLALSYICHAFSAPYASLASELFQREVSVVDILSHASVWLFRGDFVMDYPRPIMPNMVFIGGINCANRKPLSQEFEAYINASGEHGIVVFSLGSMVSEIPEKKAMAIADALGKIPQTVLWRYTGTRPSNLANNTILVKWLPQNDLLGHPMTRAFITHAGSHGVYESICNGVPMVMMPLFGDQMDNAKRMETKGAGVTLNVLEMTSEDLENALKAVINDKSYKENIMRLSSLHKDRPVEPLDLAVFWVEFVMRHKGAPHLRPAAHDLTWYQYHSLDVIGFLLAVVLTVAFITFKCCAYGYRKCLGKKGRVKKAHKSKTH

[2] = Quantitative whole-body autoradiography tissue distribution in mice; assay type: in vivo, mouse; settings: for association of radioactivity with melanin: pigmented mice
Summary of the method: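 Quantitative whole-body autoradiography after dosing with [14C]-labelled test compound, in non-pigmented (albino) and partially pigmented C57 mice. Frozen carcasses were sectioned and imaged at timepoints from 1 h to 168 h postdose to measure tissue radioactivity. Melanin-containing tissues (skin, uveal tract) were included.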

[3] = 28-day Good Laboratory Practice toxicology study; assay type: in vivo, mouse; settings: mice
BCRP = molecular target: T2, BCRP (Homo sapiens, UniProt Q9UNQ0); assay: ABC transporter inhibition, inside-out vesicles; assay type: in vitro ADME
T2 sequence (Q9UNQ0 1-655): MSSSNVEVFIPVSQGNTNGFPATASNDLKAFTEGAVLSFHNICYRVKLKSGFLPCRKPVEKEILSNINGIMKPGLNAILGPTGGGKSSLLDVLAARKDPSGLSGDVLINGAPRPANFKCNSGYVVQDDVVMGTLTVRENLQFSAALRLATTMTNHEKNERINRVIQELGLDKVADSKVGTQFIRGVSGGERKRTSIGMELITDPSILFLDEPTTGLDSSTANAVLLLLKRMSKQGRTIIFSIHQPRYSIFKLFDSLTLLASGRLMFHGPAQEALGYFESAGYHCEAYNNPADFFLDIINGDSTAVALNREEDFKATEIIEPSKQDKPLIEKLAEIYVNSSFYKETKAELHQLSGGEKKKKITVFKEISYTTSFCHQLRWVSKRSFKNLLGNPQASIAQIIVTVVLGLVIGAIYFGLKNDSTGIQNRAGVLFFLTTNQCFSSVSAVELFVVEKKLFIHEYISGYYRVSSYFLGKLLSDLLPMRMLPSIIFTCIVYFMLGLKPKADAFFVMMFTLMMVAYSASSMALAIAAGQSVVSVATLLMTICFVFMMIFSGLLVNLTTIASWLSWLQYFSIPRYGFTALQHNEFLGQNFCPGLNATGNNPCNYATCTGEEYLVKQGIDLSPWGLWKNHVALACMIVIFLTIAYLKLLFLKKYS
Summary of the method: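 Inhibition of human BCRP transport was measured in inside-out membrane vesicles prepared from cells overexpressing the human ABC transporter.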

O=c1[nH]c(=O)c(Cc2cccc(C(F)(F)F)c2)c([C@H]2CC[C@H](c3ccccc3)CC2)[nH]1 [miricorilant]
blood plasma ratio [1]: 0.83
inhibition of UGT1A3 (UGT1A3): did not inhibit
radioactivity in the lens of the eye ([2]; albino mice): not present at quantifiable levels
radioactivity in the brain and spinal cord ([2]; albino mice, 4 and 8 h): low levels
time of peak tissue concentration of radioactivity ([2]; albino mice, majority of tissues (pancreas, liver, gall bladder etc.)): 4 h
radioactivity in the liver ([2]; mice): high concentrations
association of radioactivity with melanin [2]: no long‐term association
association of radioactivity with melanin ([2]; listed as [^14C]‐miricorilant): no affinity
adverse effects in 28‐day toxicology study [3]: No adverse effects
IC50 (BCRP): 480 nM
